Test results reported in ChEMBL document CHEMBL3272012, “5-(Tetradecyloxy)-2-furancarboxylic acid and related hypolipidemic fatty acid-like alkyloxyarylcarboxylic acids” (J Med Chem, 1977).
One block for each molecule: values may come before it.

Columns and labels:
Rattus norvegicus [1] = experiment: Hypolipidemic activity in Wistar rat assessed as reduction in plasma cholesterol level at 89 umol/kg/day administered through diet for 10 days; format: functional; settings: 240 h
Method in brief: (§1)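 Young male Wistar rats (initial weight 170-190 g), groups of six, fed compound mixed into Purina Lab Chow ad libitum for 4 or 10 days; daily dose calculated from food consumption and body weight. Bled by cardiac puncture; plasma cholesterol and triglycerides by automated procedures; percent reduction versus simultaneous untreated controls, Student's t test.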

Rattus norvegicus [2] = experiment: Increase in liver weight in Wistar rat at 303 umol/kg/day administered through diet for 10 days; format: ADME, organism-based; settings: in vivo, po, 240 h
Rattus norvegicus [3] = experiment: Increase in liver weight in Wistar rat at 944 umol/kg/day administered through diet for 10 days; format: ADME, organism-based; settings: in vivo, po, 240 h
Rattus norvegicus [4] = experiment: Hypolipidemic activity in Wistar rat assessed as reduction in plasma triglyceride level at 303 umol/kg/day administered through diet for 10 days; format: functional; settings: 240 h
Method in brief: (§2)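 Young male Wistar rats, 170-190 g initial weight, six per group, fed drug mixed thoroughly into Purina Lab Chow ad libitum for the stated days; daily dose calculated from food consumption and body weight. Bled by cardiac puncture at end; plasma cholesterol and triglycerides by automated procedures, expressed as percent reduction versus simultaneous untreated controls; Student's t test.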

Rattus norvegicus [5] = experiment: Hypolipidemic activity in Wistar rat assessed as reduction in plasma cholesterol level at 944 umol/kg/day administered through diet for 10 days; format: functional; settings: 240 h; method in brief: as §1
Rattus norvegicus [6] = experiment: Increase in cholesterol level in Wistar rat liver at 89 umol/kg/day administered through diet for 10 days; format: ADME, organism-based; settings: in vivo, po, 240 h
Rattus norvegicus [7] = experiment: Increase in cholesterol level in Wistar rat liver at 944 umol/kg/day administered through diet for 10 days; format: ADME, organism-based; settings: in vivo, po, 240 h
Rattus norvegicus [8] = experiment: Hypolipidemic activity in Wistar rat assessed as reduction in plasma triglyceride level at 89 umol/kg/day administered through diet for 10 days; format: functional; settings: 240 h
Rattus norvegicus [9] = experiment: Increase in cholesterol level in Wistar rat liver at 303 umol/kg/day administered through diet for 10 days; format: ADME, organism-based; settings: in vivo, po, 240 h
Rattus norvegicus [10] = experiment: Increase in liver weight in Wistar rat at 89 umol/kg/day administered through diet for 10 days; format: ADME, organism-based; settings: in vivo, po, 240 h
Rattus norvegicus [11] = experiment: Hypolipidemic activity in Wistar rat assessed as reduction in plasma cholesterol level at 303 umol/kg/day administered through diet for 10 days; format: functional; settings: 240 h
Method in brief: (§3)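 Young male Wistar rats, 170-190 g at start, in groups of six, given compound mixed into Purina Lab Chow ad libitum for 4 or 10 days as stated. Daily dose was calculated from food consumption and body weight. Plasma was taken by cardiac puncture at the end and cholesterol measured by automated procedure. Results are % reduction versus a concurrent untreated control group, with Student's t test.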

Rattus norvegicus [12] = experiment: Hypolipidemic activity in Wistar rat assessed as reduction in plasma triglyceride level at 944 umol/kg/day administered through diet for 10 days; format: functional; settings: 240 h
Rattus norvegicus [13] = experiment: Hypolipidemic activity in Wistar rat assessed as reduction in plasma cholesterol level at 524 umol/kg/day administered through diet for 4 days; format: functional; settings: 96 h
Method in brief: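 Young male Wistar rats, 170-190 g initial weight, groups of six, given compound mixed thoroughly into Purina Lab Chow ad libitum for 4 or 10 days as stated. Daily dose calculated from food consumption and body weight. Bled by cardiac puncture at end of treatment; plasma cholesterol measured by automated procedure. Expressed as percent reduction versus simultaneous untreated control group; Student's t test.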

Rattus norvegicus [14] = experiment: Increase in liver weight in Wistar rat at 524 umol/kg/day administered through diet for 4 days; format: ADME, organism-based; settings: in vivo, po, 96 h
Rattus norvegicus [15] = experiment: Hypolipidemic activity in Wistar rat assessed as reduction in plasma triglyceride level at 524 umol/kg/day administered through diet for 4 days; format: functional; settings: 96 h
Rattus norvegicus [16] = experiment: Increase in liver weight in Wistar rat at 332 umol/kg/day administered through diet for 10 days; format: ADME, organism-based; settings: in vivo, po, 240 h
Rattus norvegicus [17] = experiment: Increase in liver weight in Wistar rat at 84 umol/kg/day administered through diet for 10 days; format: ADME, organism-based; settings: in vivo, po, 240 h
Rattus norvegicus [18] = experiment: Hypolipidemic activity in Wistar rat assessed as reduction in plasma triglyceride level at 332 umol/kg/day administered through diet for 10 days; format: functional; settings: 240 h; method in brief: as §2
Rattus norvegicus [19] = experiment: Hypolipidemic activity in Wistar rat assessed as reduction in plasma triglyceride level at 169 umol/kg/day administered through diet for 10 days; format: functional; settings: 240 h; method in brief: as §2
Rattus norvegicus [20] = experiment: Increase in cholesterol level in Wistar rat liver at 332 umol/kg/day administered through diet for 10 days; format: ADME, organism-based; settings: in vivo, po, 240 h
Rattus norvegicus [21] = experiment: Increase in cholesterol level in Wistar rat liver at 169 umol/kg/day administered through diet for 10 days; format: ADME, organism-based; settings: in vivo, po, 240 h
Rattus norvegicus [22] = experiment: Hypolipidemic activity in Wistar rat assessed as reduction in plasma cholesterol level at 84 umol/kg/day administered through diet for 10 days; format: functional; settings: AT84, Plasma, 240 h; method in brief: as §1
Rattus norvegicus [23] = experiment: Increase in liver weight in Wistar rat at 169 umol/kg/day administered through diet for 10 days; format: ADME, organism-based; settings: in vivo, po, 240 h
Rattus norvegicus [24] = experiment: Hypolipidemic activity in Wistar rat assessed as reduction in plasma cholesterol level at 332 umol/kg/day administered through diet for 10 days; format: functional; settings: 240 h; method in brief: as §3
Rattus norvegicus [25] = experiment: Hypolipidemic activity in Wistar rat assessed as reduction in plasma cholesterol level at 169 umol/kg/day administered through diet for 10 days; format: functional; settings: 240 h; method in brief: as §3
Rattus norvegicus [26] = experiment: Increase in cholesterol level in Wistar rat liver at 84 umol/kg/day administered through diet for 10 days; format: ADME, organism-based; settings: in vivo, po, 240 h
Rattus norvegicus [27] = experiment: Hypolipidemic activity in Wistar rat assessed as reduction in plasma triglyceride level at 84 umol/kg/day administered through diet for 10 days; format: functional; settings: 240 h
Rattus norvegicus [28] = experiment: Increase in liver weight in Wistar rat at 179 umol/kg/day administered through diet for 10 days; format: ADME, organism-based; settings: in vivo, po, 240 h
Rattus norvegicus [29] = experiment: Hypolipidemic activity in Wistar rat assessed as reduction in plasma cholesterol level at 402 umol/kg/day administered through diet for 10 days; format: functional; settings: 240 h; method in brief: as §3
Rattus norvegicus [30] = experiment: Hypolipidemic activity in Wistar rat assessed as reduction in plasma triglyceride level at 179 umol/kg/day administered through diet for 10 days; format: functional; settings: 240 h; method in brief: as §1
Rattus norvegicus [31] = experiment: Hypolipidemic activity in Wistar rat assessed as reduction in plasma cholesterol level at 179 umol/kg/day administered through diet for 10 days; format: functional; settings: 240 h; method in brief: as §3
Rattus norvegicus [32] = experiment: Hypolipidemic activity in Wistar rat assessed as reduction in plasma triglyceride level at 402 umol/kg/day administered through diet for 10 days; format: functional; settings: 240 h
Rattus norvegicus [33] = experiment: Increase in liver weight in Wistar rat at 402 umol/kg/day administered through diet for 10 days; format: ADME, organism-based; settings: in vivo, po, 240 h
Rattus norvegicus [34] = experiment: Increase in cholesterol level in Wistar rat liver at 85 umol/kg/day administered through diet for 10 days; format: ADME, organism-based; settings: in vivo, po, 240 h
Rattus norvegicus [35] = experiment: Increase in liver weight in Wistar rat at 85 umol/kg/day administered through diet for 10 days; format: ADME, organism-based; settings: in vivo, po, 240 h
Rattus norvegicus [36] = experiment: Increase in cholesterol level in Wistar rat liver at 179 umol/kg/day administered through diet for 10 days; format: ADME, organism-based; settings: in vivo, po, 240 h
Method in brief: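 Male Wistar rats (170-190 g), six per group, given compound by admixture to lab chow ad libitum for 4 or 10 days, dose derived from food intake. Liver cholesterol determined by automated procedure, expressed as mg/g wet tissue, compared with an untreated control group by Student's t test.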

Rattus norvegicus [37] = experiment: Hypolipidemic activity in Wistar rat assessed as reduction in plasma cholesterol level at 85 umol/kg/day administered through diet for 10 days; format: functional; settings: 240 h; method in brief: as §1
Rattus norvegicus [38] = experiment: Hypolipidemic activity in Wistar rat assessed as reduction in plasma triglyceride level at 85 umol/kg/day administered through diet for 10 days; format: functional; settings: 240 h
Rattus norvegicus [39] = experiment: Increase in cholesterol level in Wistar rat liver at 402 umol/kg/day administered through diet for 10 days; format: ADME, organism-based; settings: in vivo, po, 240 h

Activity (Rattus norvegicus [2]): 7%
Activity (Rattus norvegicus [3]): 20%
Activity (Rattus norvegicus [6]): 38%
Activity (Rattus norvegicus [7]): 151%
Activity (Rattus norvegicus [9]): 97%
Activity (Rattus norvegicus [10]): 8%
Compound: CCCCCCCCCCCCc1ccc(C(=O)CC(=O)OC)cc1
inhibition in vivo at 89 µmol/kg (Rattus norvegicus [1]): 4%
inhibition in vivo at 303 µmol/kg (Rattus norvegicus [4]): 63%
inhibition in vivo at 944 µmol/kg (Rattus norvegicus [5]): 53%
inhibition in vivo at 89 µmol/kg (Rattus norvegicus [8]): 6%
inhibition in vivo at 303 µmol/kg (Rattus norvegicus [11]): 37%
inhibition in vivo at 944 µmol/kg (Rattus norvegicus [12]): 84%

Activity (Rattus norvegicus [14]): 1%
Compound: CCCCCCCCCCCCCCOc1ccco1
inhibition in vivo at 524 µmol/kg (Rattus norvegicus [13]): 0%
inhibition in vivo at 524 µmol/kg (Rattus norvegicus [15]): 0%

Activity (Rattus norvegicus [16]): 5%
Activity (Rattus norvegicus [17]): 0%
Activity (Rattus norvegicus [20]): 10%
Activity (Rattus norvegicus [21]): 2%
Activity (Rattus norvegicus [23]): 1%
Activity (Rattus norvegicus [26]): 0%
Compound: CCCCCCCCCCCCCCOc1ccc(C(=O)CC(=O)OCc2ccccc2)cc1
inhibition in vivo at 332 µmol/kg (Rattus norvegicus [18]): 43%
inhibition in vivo at 169 µmol/kg (Rattus norvegicus [19]): 70%
inhibition in vivo at 84 µmol/kg (Rattus norvegicus [22]): 16%
inhibition in vivo at 332 µmol/kg (Rattus norvegicus [24]): 24%
inhibition in vivo at 169 µmol/kg (Rattus norvegicus [25]): 15%
inhibition in vivo at 84 µmol/kg (Rattus norvegicus [27]): 8%

Activity (Rattus norvegicus [28]): 3%
Activity (Rattus norvegicus [33]): 7%
Activity (Rattus norvegicus [34]): 0%
Activity (Rattus norvegicus [35]): 0%
Activity (Rattus norvegicus [36]): 4%
Activity (Rattus norvegicus [39]): 9%
Compound: CCCCCCCCCCCCCCOc1ccc(C(=O)CC(=O)OC)cc1
inhibition in vivo at 402 µmol/kg (Rattus norvegicus [29]): 40%
inhibition in vivo at 179 µmol/kg (Rattus norvegicus [30]): 54%
inhibition in vivo at 179 µmol/kg (Rattus norvegicus [31]): 27%
inhibition in vivo at 402 µmol/kg (Rattus norvegicus [32]): 75%
inhibition in vivo at 85 µmol/kg (Rattus norvegicus [37]): 9%
inhibition in vivo at 85 µmol/kg (Rattus norvegicus [38]): 44%
